For data set [1], the target named is Protein arginine N-methyltransferase 5 (Homo sapiens) (UniProt O14744). In words: Inhibition of PRMT5 in p53 knockout human Z138 cells effect on p53 expression at 500 nM incubated for 3 to 11 days by Western blot analysis. It is filed as cell-based. Conditions: time 3-11 day. A general note: In western blotting, separated proteins are transferred to a membrane and probed.

The next data set relates to SW-403. In words: Antiproliferative activity against human SW403 cells assessed as cell growth inhibition incubated for 10 days. Conditions: SW-403, 240 h, time 10 day. It is filed as functional.
The test system of a further data set is SCC-4. In words: Antiproliferative activity against human SCC-4 cells assessed as cell growth inhibition incubated for 10 days. It counts as functional. Conditions: SCC-4, 240 h, time 10 day.
Data set [2] addresses Protein arginine N-methyltransferase 5 (Homo sapiens) (UniProt O14744). In words: Inhibition of PRMT5 in human Z138 cells expressing full length MDM4 assessed as effect on p53 level at 1 uM incubated for 4 days by Western blot analysis. It counts as cell-based. Conditions: time 4.0 day.
The next data set deals with Hs746T. In words: Antiproliferative activity against human Hs746T cells assessed as cell growth inhibition incubated for 10 days. It is filed as functional. Conditions: 240 h, time 10 day. The procedure, abridged: (§1)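 Eurofins panel, 384-well. Cells kept in RPMI-1640 with 10% FBS, 2 mM L-alanyl-L-glutamine and 1 mM Na pyruvate, or in a special medium, at 37°C under 5% CO2. Compound added 24 h after seeding as 10 concentrations in 3.16-fold steps, 0.1% DMSO final. Medium replaced and compound re-dosed at 168 h. After 240 h, cells fixed and nuclei stained for imaging. gIC50 = growth midway between untreated cells and time-zero count.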

In a further data set the test system is Hs 766. In words: Antiproliferative activity against human Hs766T cells assessed as cell growth inhibition incubated for 10 days. It counts as functional. The following applies: Hs 766, 240 h, time 10 day. The procedure, abridged: as §1
Data set [3] deals with Protein arginine N-methyltransferase 5 (Homo sapiens) (UniProt O14744). In words: Inhibition of PRMT5 in human Z138 cells assessed as effect on snRNP B1 level by measuring fold change by LC-MS/MS analysis relative to control. It counts as cell-based.
Another data set has as its system CHL-1. In words: Antiproliferative activity against human CHL-1 cells assessed as cell growth inhibition incubated for 10 days. It is filed as functional. The following applies: CHL-1, 240 h, time 10 day. The method in brief: (§2)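 Cells kept in RPMI-1640 with 10% FBS, 2 mM L-alanyl-L-glutamine and 1 mM Na pyruvate (or a special medium) at 37°C, 5% CO2. Compound added 24 h after seeding, 10 concentrations in 3.16-fold dilution, 0.1% DMSO final. Medium replaced and cells re-dosed at 168 h; 240 h incubation. Nuclei fixed, dye-stained and imaged. gIC50 = growth midway between untreated and time-zero cell counts, from a 4-parameter fit.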

The test system of another data set is RD. In words: Antiproliferative activity against human RD cells assessed as cell growth inhibition incubated for 10 days. It counts as functional. Conditions: 240 h, time 10 day.
The next data set has as its system HLE. In words: Antiproliferative activity against human HLE cells assessed as cell growth inhibition incubated for 10 days. Conditions: 240 h, time 10 day. It counts as functional. The procedure, abridged:
(§3)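 Outsourced panel run in 384-well plates. Cells were grown in RPMI-1640/10% FBS or a special medium at 37°C, 5% CO2. Compound was added 24 h after seeding as a 10-point, 3.16-fold series in 0.1% DMSO. Medium was refreshed and cells re-dosed at 168 h, with a time-zero plate kept. At 240 h cells were fixed, nuclei stained and imaged. gIC50 is growth midway between untreated and time zero, from a 4-parameter fit.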

A further data set concerns HT-29. In words: Antiproliferative activity against human HT-29 cells assessed as cell growth inhibition incubated for 10 days. The following applies: HT-29, 240 h, time 10 day. It is filed as functional. The procedure, abridged: as §3
Another data set concerns A204. In words: Antiproliferative activity against human A204 cells assessed as cell growth inhibition incubated for 10 days. The following applies: A204, 240 h, time 10 day. It counts as functional. The procedure, abridged:
as §2

Data set [4] deals with Protein arginine N-methyltransferase 5 (Homo sapiens) (UniProt O14744). In words: Inhibition of PRMT5 in human Z138 cells assessed as effect on KHSRP level by measuring fold change by LC-MS/MS analysis relative to control. It is filed as cell-based.
A further data set has as its system 769-P. In words: Antiproliferative activity against human 769-P cells assessed as cell growth inhibition incubated for 10 days. It counts as functional. Conditions: 240 h, time 10 day. The procedure, abridged: as §2
For a further data set, the system named is U138-MG. In words: Antiproliferative activity against human U138-MG cells assessed as cell growth inhibition incubated for 10 days. It counts as functional. The following applies: 240 h, time 10 day.
The subject of another data set is DoTc2-4510. In words: Antiproliferative activity against human DoTc2-4510 cells assessed as cell growth inhibition incubated for 10 days. The following applies: DoTc2-4510, 240 h, time 10 day. It is filed as functional. The procedure, abridged: as §3
Data set [5] can be described thus: Antiproliferative activity against human TE 381.T cells assessed as cell growth inhibition incubated for 10 days. It is filed as functional. Conditions: 240 h, time 10 day.
The next data set concerns SW900. In words: Antiproliferative activity against human SW900 cells assessed as cell growth inhibition incubated for 10 days. It counts as functional. The following applies: SW900, 240 h, time 10 day.
In a further data set the test system is HOS. In words: Antiproliferative activity against human HOS cells assessed as cell growth inhibition incubated for 10 days. It is filed as functional. The following applies: 240 h, time 10 day. The procedure, abridged: as §3
Another data set has as its system COLO 320DM. In words: Antiproliferative activity against human Colo 320DM cells assessed as cell growth inhibition incubated for 10 days. It counts as functional. Conditions: 240 h, time 10 day. The procedure, abridged: as §3
For the next data set, the system named is EB-3. In words: Antiproliferative activity against human EB-3 cells assessed as cell growth inhibition incubated for 10 days. It is filed as functional. Conditions: EB-3, 240 h, time 10 day. The procedure, abridged: as §3
The next data set relates to BJAB. In words: Antiproliferative activity against human BJAB cells assessed as cell growth inhibition incubated for 6 days by celltiter-glo assay. It counts as functional. The following applies: 144 h, time 6 day. In general terms: In ATP-based viability assays light output follows the ATP content of the culture.
In another data set the test system is CAKI-2. In words: Antiproliferative activity against human CAKI-2 cells assessed as cell growth inhibition incubated for 10 days. It counts as functional. Conditions: CAKI-2, 240 h, time 10 day. The procedure, abridged: as §2
Data set [6] in a line: Antiproliferative activity against human CML-T1 cells assessed as cell growth inhibition incubated for 10 days. It counts as functional. Conditions: CML-T1, 240 h, time 10 day. The method in brief:
as §2

The next data set relates to U-87 MG. In words: Antiproliferative activity against human U-87 MG cells assessed as cell growth inhibition incubated for 10 days. It counts as functional, U-87MG ATCC. Conditions: 240 h, time 10 day.
The test system of a further data set is ACHN. In words: Antiproliferative activity against human ACHN cells assessed as cell growth inhibition incubated for 10 days. It is filed as functional. Conditions: 240 h, time 10 day. The method in brief: as §2
For a further data set, the system named is SNU-423. In words: Antiproliferative activity against human SNU-423 cells assessed as cell growth inhibition incubated for 10 days. Conditions: SNU-423, 240 h, time 10 day. It is filed as functional.
A short description of data set [7]: Antiproliferative activity against human SKO-007 cells assessed as cell growth inhibition incubated for 10 days. It is filed as functional. The following applies: SKO-007, 240 h, time 10 day.
Data set [8] is described as follows: Toxicity in mouse assessed as body weight loss at 25 mg/kg, po pretreated for 21 days followed by treatment holiday for 10 days and further compound treatment for 2 weeks starting from day 32 followed by 1 week treatment holiday. Conditions: in vivo, 504 h, time 21 day. It counts as organism-based.
Data set [9] concerns Z-138. In words: In vivo inhibition of PRMT5 in human Z138 cells xenografted in mouse assessed as increase in PHLDA3 expression at 100 mg/kg, po BID measured for 7 days. The following applies: time 7.0 day. It counts as functional, organism-based. Background: In xenograft studies the graft and the host belong to different species.
The test system of a further data set is MCF7. In words: Induction of cell cycle arrest in human MCF7 cells assessed as increase in 2n cell population measured upto 5000 nM measured for 2 to 7 days by propidium iodide staining based flow cytometric analysis. It is filed as functional. Conditions: time 2-7 day.
The test system of another data set is JVM-2. In words: Induction of apoptosis in human JVM-2 cells assessed as dead cells incubated for 6 days by annexin-V/FITC propidium iodide staining based flow cytometry analysis. It counts as functional, cell-based. The following applies: dose <= 5000.0 nM, time 6.0 day.
Data set [10] deals with Z-138. In words: Induction of cell cycle arrest in human Z138 cells assessed as increase in sub-2n cell population measured upto 1000 nM measured for 5 days by propidium iodide staining based flow cytometric analysis. It is filed as functional. Conditions: time 5.0 day.
Data set [11] deals with Z-138. In words: Antitumor activity against human Z138 cells xenografted in mouse assessed as reduction in tumor volume at 50 to 100 mg/kg, po BID measured for 10 days. It is filed as functional, organism-based. Conditions: dose 50-100 mg/kg, time 10.0 day.

In general, GI50 refers to the concentration at which growth is held to half of that of the control.

Active and inactive are the calls of the source. The calls are words filed in the database; no cut-off is given here.

Sequence of Protein arginine N-methyltransferase 5 (Homo sapiens) (O14744 whole entry): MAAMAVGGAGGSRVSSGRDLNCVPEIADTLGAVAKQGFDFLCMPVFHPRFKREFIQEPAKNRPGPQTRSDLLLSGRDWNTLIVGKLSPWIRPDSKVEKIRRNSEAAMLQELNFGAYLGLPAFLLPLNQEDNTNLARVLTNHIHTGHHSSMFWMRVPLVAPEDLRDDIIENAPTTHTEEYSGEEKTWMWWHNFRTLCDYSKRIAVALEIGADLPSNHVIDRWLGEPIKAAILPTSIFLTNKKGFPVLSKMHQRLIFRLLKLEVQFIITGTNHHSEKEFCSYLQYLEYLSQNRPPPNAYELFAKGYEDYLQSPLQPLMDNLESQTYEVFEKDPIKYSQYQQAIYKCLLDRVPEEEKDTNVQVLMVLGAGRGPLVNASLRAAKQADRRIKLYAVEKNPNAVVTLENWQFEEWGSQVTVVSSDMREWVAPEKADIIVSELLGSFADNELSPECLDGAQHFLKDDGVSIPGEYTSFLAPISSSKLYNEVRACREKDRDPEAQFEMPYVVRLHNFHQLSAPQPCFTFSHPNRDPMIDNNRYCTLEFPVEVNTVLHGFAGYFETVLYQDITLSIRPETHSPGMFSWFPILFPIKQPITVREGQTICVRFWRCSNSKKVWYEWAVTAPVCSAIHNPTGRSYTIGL

Consider `O=C(NC[C@H](O)CN1CCc2ccccc2C1)c1ccnc(NC2CCC2)c1`, for which the inhibition entry in data set [1] and in data set [2] was “inactive” throughout. In addition, the concentration for 50% growth inhibition (GI50) with SW-403 was 153 nM; in the data set with SCC-4, 286 nM; in the data set with Hs746T it was 171 nM; with Hs 766, 1120 nM; in the data set with CHL-1, 247 nM; in the data set with RD it was 639 nM. The 50% growth inhibitory concentration (GI50) was 174 nM with HLE; 95.2 nM with HT-29; 223 nM in the data set with A204; 203 nM in the data set on 769-P; 43.3 nM in the data set with U138-MG; 95.8 nM in the data set with DoTc2-4510. For the same compound, the GI50 turned out to be 147 nM in data set [5]; 3250 nM with SW900; 223 nM with HOS; 82.5 nM with COLO 320DM; 299 nM in the data set on EB-3; 3100 nM in the data set with BJAB. Moreover, the 50% growth inhibitory concentration (GI50) in the data set with CAKI-2 amounted to 114 nM; in data set [6], 16.1 nM; with U-87 MG, 67.6 nM; in the data set with ACHN, 38.6 nM; in the data set on SNU-423 it was 66 nM; in data set [7], 84.4 nM. In addition, the values for the fold change (FC) in data set [3] and in data set [4] were -16.8 and -7.8, respectively.
In the case of `CC(=O)N1CCC(Nc2cc(C(=O)NC[C@H](O)CN3CCc4ccccc4C3)ncn2)CC1` [PEMRAMETOSTAT], the values for the Activity entry (in [8]; in the data set on JVM-2) were “Non-Toxic” and “Dose-Dependent Effect”, respectively. The inhibition result with Z-138 [9] is “Active”. Besides, the outcome with MCF7, in the data set on Z-138 [10] and in the data set on Z-138 [11] was Active.

Source of the values: ChEMBL document CHEMBL5653630, “Activation of the p53-MDM4 regulatory axis defines the anti-tumour response to PRMT5 inhibition through its role in regulating cellular splicing” (Sci Rep, 2018).
